pEC50, pKi: −log10 of the molar value. Active and inactive are the calls of the source.
Experiments:
Cannabinoid receptor 2 [1] = target: T1, Cannabinoid receptor 2 (Homo sapiens, UniProt P34972); experiment: Displacement of [3H]CP-55940 from human CB2 receptor
In short: (§1)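 Membranes with cloned human CB1 or CB2 receptors; test ligand displaces [3H]CP-55940; Ki values are geometric means of at least three separate determinations.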
Target sequence in this assay (P34972 whole entry): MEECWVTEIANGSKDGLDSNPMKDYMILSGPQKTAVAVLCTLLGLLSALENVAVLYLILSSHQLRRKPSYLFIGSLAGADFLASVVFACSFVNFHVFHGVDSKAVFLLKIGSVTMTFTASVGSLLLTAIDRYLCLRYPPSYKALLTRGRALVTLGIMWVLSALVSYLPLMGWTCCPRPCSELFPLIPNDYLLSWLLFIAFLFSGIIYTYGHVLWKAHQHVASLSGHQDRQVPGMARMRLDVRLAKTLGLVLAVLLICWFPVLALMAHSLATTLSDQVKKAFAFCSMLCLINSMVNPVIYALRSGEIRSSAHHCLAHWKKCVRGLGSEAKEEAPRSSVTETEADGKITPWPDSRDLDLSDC

Cannabinoid receptor 2 [2] = target: T1, Cannabinoid receptor 2; experiment: Inhibition of [3H]CP-55940 binding to human CB2 receptor at 10 uM
Target sequence in this assay (P34972 whole entry, looked up): as the sequence (P34972 whole entry) above

Cannabinoid receptor 2 [3] = target: T2, Cannabinoid receptor 2 (Rattus norvegicus, UniProt Q9QZN9); experiment: Agonist activity at rat brain CB2 receptor by GTPgammaS binding assay; format: functional
T2 sequence (Q9QZN9 whole entry): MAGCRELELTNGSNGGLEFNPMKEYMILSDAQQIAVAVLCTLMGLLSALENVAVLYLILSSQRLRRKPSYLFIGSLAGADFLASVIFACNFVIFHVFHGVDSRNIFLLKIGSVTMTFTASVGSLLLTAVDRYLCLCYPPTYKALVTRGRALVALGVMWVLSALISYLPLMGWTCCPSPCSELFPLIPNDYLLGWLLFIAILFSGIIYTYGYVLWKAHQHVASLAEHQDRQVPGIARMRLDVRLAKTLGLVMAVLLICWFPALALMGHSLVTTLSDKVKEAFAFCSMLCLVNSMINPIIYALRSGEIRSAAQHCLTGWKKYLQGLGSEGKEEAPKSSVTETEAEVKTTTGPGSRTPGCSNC

Cannabinoid receptor 1 = Cannabinoid receptor 1 (Homo sapiens, UniProt P21554); experiment: Displacement of [3H]CP-55940 from human CB1 receptor; in short: as §1
Homo sapiens = species on record: Homo sapiens; experiment: Selectivity, ratio of Ki for human CB1 to Ki for human CB2
In short: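 Ki at each receptor came from displacement of [³H]CP-55940 binding in membranes containing cloned human CB₁ or CB₂ receptor. Ki values are geometric means of at least three separate determinations. Selectivity is Ki CB₁ divided by Ki CB₂.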

Liver microsomes [4] = experiment: Metabolic stability in human liver microsomes; format: ADME, Microsome
In short: (§2)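 Parent compound incubated with rat (RLM) or human (HLM) liver microsomes for 30 min; result given as % parent remaining.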

Liver microsomes [5] = experiment: Metabolic stability in rat liver microsomes; format: ADME, Microsome; in short: as §2
[6] = AUC (0 to infinity) in Sprague-Dawley rat at 100 mg/kg, po; format: ADME, organism-based; parameters: time infinity, dose 100 mg/kg, route oral; conditions: plasma
[7] = Cmax in Sprague-Dawley rat at 100 mg/kg, po; format: ADME, organism-based; parameters: dose 100 mg/kg, route oral; conditions: in vivo
In short: (§3)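 Male Sprague-Dawley rats dosed 100 mg/kg po. Cmax and oral F are mean ± SD of three animals; F is referenced to a 1.0 mg/kg iv dose; Tmax is given as median and range.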

[8] = Oral bioavailability in Sprague-Dawley rat at 100 mg/kg; format: ADME, organism-based; conditions: in vivo; in short: as §3
[9] = AUC (0 to infinity) in Sprague-Dawley rat at 1 mg/kg, iv; format: ADME, organism-based; parameters: time infinity, dose 1 mg/kg, route intravenous; conditions: plasma
[10] = Half life in Sprague-Dawley rat at 1 mg/kg, iv; format: ADME, organism-based; parameters: dose 1 mg/kg, route intravenous; conditions: in vivo
Rattus norvegicus = experiment: Antiallodynic effect against rat hind paw insition model assessed as paw withdrawal at 30 mg/kg, ip; format: functional, organism-based; parameters: dose 30 mg/kg
In short: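 Rat hindpaw incision surgery model with vehicle and morphine treatment groups. Mechanical paw withdrawal threshold of the left hindpaw was followed over time. Data are mean ± SEM; one-way ANOVA with post-hoc protected t-test versus the vehicle-treated surgery group.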

[11] = Clearance in Sprague-Dawley rat at 1 mg/kg, iv; format: ADME, organism-based; parameters: dose 1 mg/kg, route intravenous; conditions: in vivo
[12] = Volume of distribution at steady state in Sprague-Dawley rat at 1 mg/kg, iv; format: ADME, organism-based; parameters: dose 1 mg/kg, route intravenous; conditions: in vivo, read-out: Vdss
[13] = Tmax in Sprague-Dawley rat at 100 mg/kg, po; format: ADME, organism-based; parameters: dose 100 mg/kg, route oral; conditions: in vivo; in short: as §3

Chain of Cannabinoid receptor 1 (P21554 whole entry): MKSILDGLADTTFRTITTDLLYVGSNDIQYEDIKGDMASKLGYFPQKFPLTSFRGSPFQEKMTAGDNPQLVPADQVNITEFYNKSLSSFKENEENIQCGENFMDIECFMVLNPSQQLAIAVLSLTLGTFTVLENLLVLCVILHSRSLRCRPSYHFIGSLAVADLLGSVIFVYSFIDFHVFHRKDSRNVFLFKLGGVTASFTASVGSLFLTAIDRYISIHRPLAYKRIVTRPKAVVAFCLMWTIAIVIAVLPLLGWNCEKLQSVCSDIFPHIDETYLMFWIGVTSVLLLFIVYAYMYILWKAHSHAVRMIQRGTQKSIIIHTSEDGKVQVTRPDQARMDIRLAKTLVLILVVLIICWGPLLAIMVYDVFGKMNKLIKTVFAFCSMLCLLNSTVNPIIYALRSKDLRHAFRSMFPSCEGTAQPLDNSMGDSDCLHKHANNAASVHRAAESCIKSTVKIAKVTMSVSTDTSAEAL

| SMILES | pKi (Cannabinoid receptor 2 [1]) | pEC50 (Cannabinoid receptor 2 [3]) | pKi (Cannabinoid receptor 1) | Ratio Ki (Homo sapiens) | Stability (Liver microsomes [4]) | Stability (Liver microsomes [5]) | other results |
| --- | --- | --- | --- | --- | --- | --- | --- |
| CCC(C)(C)C(=O)Nc1cc(C)c(C)c(S(=O)(=O)N2CC[C@H](O)C2)c1 | 7.05 | 7.14 | – | – | – | – | inhibition (Cannabinoid receptor 2 [2]): 6.3% |
| CCC(C)(C)C(=O)Nc1cc(C)c(C)c(S(=O)(=O)N2CCC[C@@H]2CO)c1 | 7.37 | 7.01 | – | – | – | – | inhibition (Cannabinoid receptor 2 [2]): 8.3% |
| CCC(C)(C)C(=O)Nc1cc(C)c(C)c(S(=O)(=O)NCC2CC2)c1 | 7.18 | 6.87 | 5.42 | 57 | – | – | – |
| CCC(C)(C)C(=O)Nc1cc2c(c(S(=O)(=O)N3CCOCC3)c1)CCCC2 | 7.85 | 5.85 | 5.85 | 100 | 1% | 2% | – |
| CCC(C)(C)C(=O)Nc1cc(C)c(C)c(S(=O)(=O)N2CCSC2)c1 | 8.16 | 7.92 | 5.68 | 300 | 0% | 0% | – |
| CCC(C)(C)C(=O)Nc1cc(C)c(C)c(S(=O)(=O)N2CCOCC2)c1 | 7.77 | 7.42 | 5.60 | 150 | 17% | 28% | AUC(0-inf) [6]: 4800 ng·h/mL; Cmax [7]: 1220 ng/mL; bioavailability [8]: 22%; AUC(0-inf) [9]: 237 ng·h/mL; half-life [10]: 0.7 h; Activity (Rattus norvegicus): Active; clearance [11]: 70 mL/min/kg; Vd [12]: 2.5 L/kg; Tmax [13]: 6 h |
| CCCCC(C)(C)C(=O)Nc1cc(C)c(C)c(S(=O)(=O)N2CCOCC2)c1 | 8.96 | 7.09 | 6.85 | 130 | 0% | 0% | – |
| CCC(C)(C)C(=O)Nc1cc(C)c(C)c(S(=O)(=O)NC2CCCC2)c1 | 7.03 | 7.01 | 5.47 | 36 | – | – | – |
| CCC(C)(C)C(=O)Nc1cc2c(c(S(=O)(=O)N3CCOCC3)c1)CCC2 | 7.92 | 5.77 | 5.77 | 140 | 10% | 9% | – |
| CCC(C)(C)C(=O)Nc1cc(S(=O)(=O)N2CCOCC2)c(C)cc1C | 6.12 | – | – | – | – | – | – |
| Cc1cc(NC(=O)C2C(C)(C)C2(C)C)cc(S(=O)(=O)N2CCOCC2)c1C | 7.80 | 7.18 | 5.96 | 69 | 17% | 31% | – |
| CCC(C)(C)C(=O)Nc1ccc(C)c(S(=O)(=O)N2CCOCC2)c1 | 6.54 | – | – | – | – | – | – |
| Cc1cc(NC(=O)C(C)(C)c2ccccc2)cc(S(=O)(=O)N2CCOCC2)c1C | 6.92 | – | – | – | – | – | – |
| Cc1cc(NC(=O)C(C)(C)O)cc(S(=O)(=O)N2CCOCC2)c1C | 5.68 | – | – | – | – | – | – |
| CCC(C)(C)C(=O)Nc1cc(C)c(C)c(S(=O)(=O)N2CCCCC2)c1 | 8.57 | 7.89 | 6.19 | 240 | 0% | 0% | – |
| CCC(C)(C)C(=O)Nc1cc(S(=O)(=O)N2CCOCC2)c(C)c(C)c1C | 6.39 | – | – | – | – | – | – |
| CCCC(C)(C)C(=O)Nc1cc(C)c(C)c(S(=O)(=O)N2CCOCC2)c1 | 8.01 | 7.68 | 6.08 | 86 | 1% | 9% | – |
| Cc1ccc(NC(=O)C2C(C)(C)C2(C)C)cc1S(=O)(=O)N1CCOCC1 | – | 7.96 | – | 150 | 1% | 2% | – |
| CCC(C)(C)C(=O)Nc1cc(C)c(C)c(S(=O)(=O)N2CCCCCC2)c1 | 8.05 | 7.66 | 5.74 | 200 | 0% | 0% | – |
| Cc1cc(NC(=O)C(C)(C(F)(F)F)C(F)(F)F)cc(S(=O)(=O)N2CCOCC2)c1C | 8.18 | 7.96 | 6.11 | 120 | 11% | 22% | – |
| Cc1cc(NC(=O)C(C)(C)C)cc(S(=O)(=O)N2CCOCC2)c1C | 7.40 | 7.05 | 5.51 | 78 | 52% | 37% | – |
| CCC(C)(C)C(=O)Nc1cc(C)c(C)c(S(=O)(=O)N2CCS(=O)(=O)CC2)c1 | 8.08 | 7.70 | – | – | 1% | 10% | inhibition (Cannabinoid receptor 2 [2]): 18% |
| COCCC(C)(C)C(=O)Nc1cc(C)c(C)c(S(=O)(=O)N2CCOCC2)c1 | 6.96 | – | – | – | – | – | – |
| CCC(C)(C)C(=O)Nc1cc(S(=O)(=O)N2CCOCC2)cc(C)c1C | – | – | – | – | – | – | inhibition (Cannabinoid receptor 2 [2]): 15% |
